Assay results from ChEMBL document CHEMBL1151472, “In vitro interactions between tacrolimus and azoles against Candida albicans determined by different methods” (2008).
≈ marks a conversion by molar mass, not a printed value.

Legend:
Format in all cases: functional
Candida albicans [1] = assay: Antimicrobial activity against azole-susceptible Candida albicans isolate CA129 after 48 hrs by broth microdilution method; conditions: isolate CA129, 48 h
Summary of the method: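 CLSI M27-A2 broth microdilution was run in RPMI 1640 (pH 7.0, 2% dextrose, 0.165 M MOPS). Inoculum was 2.5 × 10^3 CFU/ml, incubated 35°C for 48 h without shaking. Plates were read visually (0–5 scale) and at OD 492 nm. MIC80 = lowest concentration giving an 80% absorbance decrease vs drug-free control. Triplicate.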

Candida albicans [2] = assay: Antimicrobial activity against azole-resistant Candida albicans isolate CA10 assessed as growth at 64 ug/ml co-treated with 0.125 ug/ml calcineurin signaling inhibitor tacrolimus after 48 hrs by microdilution checkboard technique relative to control; parameters: scale not given: the % may be the effect or the level left
Summary of the method: (§1)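 CA10 in RPMI 1640 with 2% dextrose and 0.165 M MOPS, pH 7.0. Checkerboard used twofold dilutions, with azole alone in row H and the drug-free growth control in well H1. Final inoculum was 2.5 × 10^3 CFU/ml, incubated 35°C for 48 h, with OD read at 492 nm. Growth % = background-subtracted well OD / drug-free well OD. Run in triplicate on different days.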

Candida albicans [3] = assay: Antimicrobial activity against azole-resistant Candida albicans isolate CA10 assessed as growth at 32 ug/ml co-treated with 0.004 ug/ml calcineurin signaling inhibitor tacrolimus after 48 hrs by microdilution checkboard technique relative to control; parameters: scale not given: the % may be the effect or the level left
Summary of the method: (§2)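 Checkerboard microdilution in MOPS-buffered RPMI 1640 (pH 7.0, 2% dextrose). Final ranges: azole 0.125–128 μg/ml (FLC) or 0.008–8 μg/ml (ITR, VRC), tacrolimus 0.002–0.125 μg/ml; solvent 1% in single-drug wells. Inoculum 2.5 × 10^3 CFU/ml, 35°C, 48 h. Growth % = background-subtracted OD492 of each well / drug-free well. Triplicate on different days.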

Candida albicans [4] = assay: Antimicrobial activity against azole-resistant Candida albicans isolate CA10 assessed as growth at 0.25 ug/ml cotreated with 0.004 ug/ml calcineurin signaling inhibitor Tacrolimus after 48 hrs by microdilution checkboard technique relative to control; parameters: scale not given: the % may be the effect or the level left
Summary of the method: (§3)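 Checkerboard microdilution in RPMI 1640 (pH 7.0, 2% dextrose, 0.165 M MOPS). Azole dilutions run along columns and FK506 along rows, at 4× final concentration. Final inoculum 2.5 × 10^3 CFU/ml from Sabouraud-subcultured cells. Incubated 35°C for 48 h; OD read at 492 nm. Background from microorganism-free plates subtracted. Growth % = well OD / drug-free well OD. Triplicate on different days, values averaged.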

Candida albicans [5] = assay: Antimicrobial activity against azole-resistant Candida albicans isolate CA10 assessed as growth at 32 ug/ml cotreated with 0.002 ug/ml calcineurin signaling inhibitor Tacrolimus after 48 hrs by microdilution checkboard technique relative to control; parameters: scale not given: the % may be the effect or the level left; summary of the method: as §1
Candida albicans [6] = assay: Antimicrobial activity against azole-resistant Candida albicans isolate CA10 assessed as growth at 0.5 ug/ml cotreated with 0.063 ug/ml calcineurin signaling inhibitor Tacrolimus after 48 hrs by microdilution checkboard technique relative to control; parameters: scale not given: the % may be the effect or the level left; summary of the method: as §2
Candida albicans [7] = assay: Antimicrobial activity against azole-resistant Candida albicans isolate CA10 assessed as growth at 64 ug/ml co-treated with 0.031 ug/ml calcineurin signaling inhibitor tacrolimus after 48 hrs by microdilution checkboard technique relative to control; parameters: scale not given: the % may be the effect or the level left; summary of the method: as §3
Candida albicans [8] = assay: Antimicrobial activity against azole-resistant Candida albicans isolate CA10 assessed as growth at 0.125 ug/ml after 48 hrs by microdilution checkerboard technique relative to control; summary of the method: as §2
Candida albicans [9] = assay: Antimicrobial activity against azole-resistant Candida albicans isolate CA10 assessed as growth at 8 ug/ml cotreated with 0.016 ug/ml calcineurin signaling inhibitor Tacrolimus after 48 hrs by microdilution checkboard technique relative to control; parameters: scale not given: the % may be the effect or the level left; summary of the method: as §1
Candida albicans [10] = assay: Antimicrobial activity against azole-resistant Candida albicans isolate CA10 assessed as growth at 32 ug/ml co-treated with 0.031 ug/ml calcineurin signaling inhibitor tacrolimus after 48 hrs by microdilution checkboard technique relative to control; parameters: scale not given: the % may be the effect or the level left; summary of the method: as §3
Candida albicans [11] = assay: Antimicrobial activity against azole-resistant Candida albicans isolate CA10 assessed as growth at 4 ug/ml cotreated with 0.016 ug/ml calcineurin signaling inhibitor Tacrolimus after 48 hrs by microdilution checkboard technique relative to control; parameters: scale not given: the % may be the effect or the level left; summary of the method: as §1
Candida albicans [12] = assay: Antimicrobial activity against azole-resistant Candida albicans isolate CA10 assessed as growth at 0.5 ug/ml cotreated with 0.002 ug/ml calcineurin signaling inhibitor tacrolimus after 48 hrs by microdilution checkerboard technique relative to control; parameters: scale not given: the % may be the effect or the level left; summary of the method: as §2
Candida albicans [13] = assay: Antimicrobial activity against azole-resistant Candida albicans isolate CA10 assessed as log reduction in colony count at 10 ug/ml co-treated with calcineurin signaling inhibitor tacrolimus after 48 hrs by XTT assay
Summary of the method: (§4)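 Same time-kill setup (10^5 CFU/ml start, azole ± 0.016 μg/ml FK506, 35°C). At each time point, aliquots were mixed 1:1 with XTT (0.5 g/liter in Ringer's lactate) plus 10 μM menadione final. Incubation was in the dark for up to 2 h at 35°C, then formazan was read at 492 nm. OD was converted to CFU via a standard curve (Y = 4.2610x + 4.2087). Triplicate.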

Candida albicans [14] = assay: Antimicrobial activity against azole-resistant Candida albicans isolate CA10 assessed as growth at 2 ug/ml cotreated with 0.063 ug/ml calcineurin signaling inhibitor tacrolimus after 48 hrs by microdilution checkerboard technique relative to control; parameters: scale not given: the % may be the effect or the level left; summary of the method: as §2
Candida albicans [15] = assay: Antimicrobial activity against azole-resistant Candida albicans isolate CA10 assessed as growth at 0.125 ug/ml co-treated with 0.016 ug/ml calcineurin signaling inhibitor tacrolimus after 48 hrs by microdilution checkboard technique relative to control; parameters: scale not given: the % may be the effect or the level left; summary of the method: as §2
Candida albicans [16] = assay: Antimicrobial activity against azole-resistant Candida albicans isolate CA10 assessed as growth at 4 ug/ml cotreated with 0.063 ug/ml calcineurin signaling inhibitor Tacrolimus after 48 hrs by microdilution checkboard technique relative to control; parameters: scale not given: the % may be the effect or the level left; summary of the method: as §1
Candida albicans [17] = assay: Antimicrobial activity against azole-resistant Candida albicans isolate CA10 co-treated with calcineurin signaling inhibitor tacrolimus after 48 hrs by microdilution checkerboard technique; conditions: isolate CA10, 48 h
Summary of the method: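 Checkerboard microdilution in MOPS-buffered RPMI 1640 (pH 7.0, 2% dextrose) with 2.5 × 10^3 CFU/ml for 48 h at 35°C. Final FK506 was 0.002–0.125 μg/ml. Azole finals were FLC 0.125–128 μg/ml, and ITR and VRC 0.008–8 μg/ml. MIC80 is an 80% OD492 decrease vs drug-free control. Interaction was scored by FICI (synergy ≤0.5, antagonism >4) and by ΔE from triplicates.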

Candida albicans [18] = assay: Antimicrobial activity against azole-resistant Candida albicans isolate CA10 assessed as growth at 128 ug/ml after 48 hrs by microdilution checkerboard technique relative to control; summary of the method: as §2
Candida albicans [19] = assay: Antimicrobial activity against azole-susceptible Candida albicans isolate CA14 assessed as lof reduction in colony count at 10 ug/ml cotreated with calcineurin signaling inhibitor Tacrolimus after 48 hrs by XTT assay; summary of the method: as §4
Candida albicans [20] = assay: Antimicrobial activity against azole-resistant Candida albicans isolate CA10 assessed as growth at 8 ug/ml co-treated with 0.004 ug/ml calcineurin signaling inhibitor tacrolimus after 48 hrs by microdilution checkboard technique relative to control; parameters: scale not given: the % may be the effect or the level left; summary of the method: as §1

OC(Cn1cncn1)(Cn1cncn1)c1ccc(F)cc1F [FLUCONAZOLE]
MIC (Candida albicans [1]): 0.5 µg/mL (≈ 1.63 µM)
Activity (Candida albicans [2]): 0%
Activity (Candida albicans [3]): 30%
Activity (Candida albicans [4]): 42%
Activity (Candida albicans [5]): 36%
Activity (Candida albicans [6]): 13%
Activity (Candida albicans [7]): 13%
Activity (Candida albicans [8]): 75%
Activity (Candida albicans [9]): 19%
Activity (Candida albicans [10]): 16%
Activity (Candida albicans [11]): 18%
Activity (Candida albicans [12]): 55%
Activity (Candida albicans [13]): 2.37
Activity (Candida albicans [14]): 13%
Activity (Candida albicans [15]): 38%
Activity (Candida albicans [16]): 13%
MIC (Candida albicans [17]): 0.25 µg/mL
Activity (Candida albicans [18]): 48%
Activity (Candida albicans [19]): 1.51
Activity (Candida albicans [20]): 34%
